In the library only some 1.7% were active in any assay of this set; here they are far more common.
A3A deaminase – blocks human APOBEC3A ssDNA deamination; AID 493011; P31941; hit rate 0.41% among 330,000; recombinant A3A, FAM/TAMRA ssDNA deamination fluorescence; inhibition, % at 20 µM;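 active = at least 40% inhibition at 20 µM here, with at most 30% in a related deaminase screen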;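 note: plate controls were A3A with DMSO for no effect and wells lacking A3A enzyme for full effect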
Target sequence (P31941 whole entry, looked up): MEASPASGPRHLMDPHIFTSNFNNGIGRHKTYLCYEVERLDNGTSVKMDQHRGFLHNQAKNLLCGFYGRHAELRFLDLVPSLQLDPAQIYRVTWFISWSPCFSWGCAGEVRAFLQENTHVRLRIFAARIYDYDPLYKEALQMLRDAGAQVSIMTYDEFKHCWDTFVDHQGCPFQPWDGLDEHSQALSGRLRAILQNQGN
A3G deaminase – inhibitors of human APOBEC3G DNA deaminase | recombinant A3G, ssDNA deamination FAM/TAMRA fluorescence | hit rate 0.28% among 330,000 | Q9HC16 | inhibition, % at 20 µM;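 active = inhibition of at least 40% at 20 µM, with no more than 30% in the related APOBEC3A deaminase screen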;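 note: plate controls were DMSO wells with A3G for no effect and wells lacking A3G enzyme for full effect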
Target sequence (Q9HC16 whole entry, looked up): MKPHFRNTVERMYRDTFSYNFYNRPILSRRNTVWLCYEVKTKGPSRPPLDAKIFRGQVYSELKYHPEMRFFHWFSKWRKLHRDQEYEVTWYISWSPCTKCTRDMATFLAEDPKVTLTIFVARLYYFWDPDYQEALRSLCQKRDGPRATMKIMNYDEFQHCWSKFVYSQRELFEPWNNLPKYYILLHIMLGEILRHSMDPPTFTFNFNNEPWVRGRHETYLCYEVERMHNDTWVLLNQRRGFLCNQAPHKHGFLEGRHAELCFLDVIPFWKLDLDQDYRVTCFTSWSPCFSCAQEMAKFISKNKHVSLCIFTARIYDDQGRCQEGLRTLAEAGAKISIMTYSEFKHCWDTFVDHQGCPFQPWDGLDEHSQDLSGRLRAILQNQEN
CAL PDZ FP-1 – blocks peptide binding to the human CAL PDZ domain | inhibition, % at 24.9 µM | Q9HD26 | purified CAL PDZ, TMR-peptide fluorescence polarization, 1 h | hit rate 0.92% among 300,000;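 active = mean inhibition of at least 30% with at least half of replicates also reaching 30%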;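 note: 0% = DMSO neutral control and 100% = excess unlabeled competitor peptide PRC23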
LANA DNA inh – inhibitors of KSHV LANA C-terminal domain DNA binding; MBP-C-LANA/FAM-LBS DNA binding, fluorescence polarization; inhibition, % at 9 µM; hit rate 0.078% among 340,000; AID 504423;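 active = highest replicate inhibition at or above 60% at 9 µM, even if other replicates fall short; inactive = all replicates below 60% inhibition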;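 note: 0% = neutral control wells and 100% = 4 µM acridine orange control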
CAL PDZ FP-2 – human CAL PDZ-peptide interaction inhibition | Q9HD26 | purified CAL PDZ, TMR-peptide fluorescence polarization, 1 h | inhibition, % at 20 µM | hit rate 0.02% among 330,000;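 active = highest replicate inhibition of at least 40%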;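 note: plate controls were DMSO neutral control wells for no effect and unlabeled competitor peptide control wells for full effect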
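System: tagged CAL PDZ domain. Schedule: 1 h room-temperature incubation prior to read. Signal: fluorescence polarization (mP). Measure: percent inhibition from loss of millipolarization.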
Keap1-Nrf2 PPI – Keap1-Nrf2 (human) interaction inhibition. Q14145. Keap1 Kelch-Nrf2 peptide fluorescence polarization, 1536-well. inhibition, % at 9.4 µM. hit rate 0.15% among 340,000. AID 504523; in the data active = inhibition above about 12%;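 note: human Keap1 Kelch domain with fluorescein labeled Nrf2 9mer peptide probe; 0% = neutral control wells and 100% = peptide positive control; higher means more block of Keap1 binding to Nrf2 peptide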
Starred values were filed as active, the others as inactive; . = no result given.

SMILES	A3A deaminase	A3G deaminase	CAL PDZ FP-1	LANA DNA inh	CAL PDZ FP-2	Keap1-Nrf2 PPI
C=CCNCCCCOc1ccc(OCC)cc1	3.5	-0.1	44.8*	-0.8	.	-2.1
CN(C)C(CNC(=O)CCc1c[nH]c2ccccc12)c1ccccc1 (centres undefined)	-3.3	-4.3	-3.8	0.5	-1.2	-2.9
O=c1cc(-c2ccc(O)c(O)c2)oc2cc(O)c([C@@H]3O[C@H](CO)[C@@H](O)[C@H](O)[C@H]3O)c(O)c12	-0.4	-7.1	-1.6	5.0	-0.6	0.4
OC1(C#CCCN2CCCCC2)c2ccccc2-c2ccccc21	0.7	-5.2	50.4*	3.3	11.8	-2.8
COC(=O)c1ccccc1NC(=S)N1CCN(C2CCCCC2)CC1	-2.4	-5.9	60.8*	7.1	-0.7	-4.2
COc1ccc(S(=O)(=O)N2CCCOC2CNC(=O)C(=O)NCCc2ccco2)cc1C (centres undefined)	-1.8	-11.2	11.7	-0.7	-0.9	-7.5
CC1CCCCC1NC(=O)c1cccc(S(=O)(=O)N2CCN(Cc3ccccc3)CC2)c1 (centres undefined)	-4.0	-4.2	0.9	-1.3	-1.2	-2.1
Cc1noc(C)c1COc1ccc(CC(=O)NCCc2ccccc2)cc1	-7.1	-8.5	108.3*	0.0	-0.2	-4.2
Nc1ncnc2c1C(c1ccccc1)c1c(ccc3ccccc13)O2 (centres undefined)	-5.5	-7.8	-5.0	1.1	62.1*	-1.3
Cc1cc(NC(=O)c2c(Br)c(C)nn2C)no1	-1.0	-8.9	82.7*	-0.8	-0.3	-5.4
CC(Sc1nc(N)cc(=O)[nH]1)C(=O)Nc1nc2c(s1)CCCC2 (centres undefined)	-3.8	-10.6	-6.0	-0.6	-2.3	-1.5
CCNC(=S)N(CCc1ccc(OC)c(OC)c1)Cc1cc2cc(OC)ccc2[nH]c1=O	-3.9	-7.4	56.5*	0.6	-0.3	1.1
CCN(CC)C(=O)CN1C(=O)/C(=C/c2ccccc2)SC1=S	-3.7	-6.0	43.7*	-6.0	0.6	-5.2
CCCCCc1ccnc(CC(=O)c2ccc(OC)cc2)c1	.	.	-6.8	1.0	-0.6	-1.4
CN(C)S(=O)(=O)c1ccc(Cl)c(NC(=O)CN2CCc3ccccc3C2)c1	-2.8	-3.7	1.4	0.0	-2.3	-4.2
Cn1c(CC(=O)Nc2ccccc2F)nnc1SCC(=O)Nc1ccccc1Br	0.8	-1.5	41.8*	0.5	-1.0	-0.1
COc1ccccc1N(CC(=O)N1CCN(c2ccccc2)CC1)S(=O)(=O)c1ccc(C)cc1	-6.8	-6.1	65.5*	-2.4	-0.6	2.4
O=C(CN1CCN(c2ccccc2)CC1)Nc1ccccc1Cl	-2.1	-3.3	0.5	0.1	-2.5	-4.8
CCOc1ccc(NC(=O)c2ccc(N3CC4CC(C3)c3cccc(=O)n3C4)c(NC(=O)c3ccncc3)c2)cc1 (centres undefined)	-1.7	-3.6	1.8	-1.6	-4.0	2.0
COc1cc(NCCCC(C)N)c2ncccc2c1 (centres undefined)	.	.	-3.8	-0.9	.	4.7
CC(C)(C)CC(=O)N1CCN(Cc2ccc3c(c2)OCO3)CC1	-0.7	-0.3	37.7*	3.5	-1.5	3.2
CCOC(=O)NCCOC(=O)Nc1ccc(Cl)cc1	0.8	-3.1	-0.5	0.9	-1.2	-3.0
Cc1cccc(NC(=O)CN2C(=O)S/C(=C\c3ccc(-c4cccc(C(=O)O)c4C)o3)C2=O)c1	5.8	4.3	4.8	4.0	-3.1	-3.0
O=c1cc(CN2CCN(Cc3ccccc3)CC2)c2ccc(O)cc2o1	-3.6	-11.5	-3.1	-0.8	-1.3	-4.4
CN(C(=O)Nc1ccc(Cl)cc1Cl)[C@H]1c2cc(Br)ccc2OC[C@H]1CO	-3.7	-3.8	.	0.2	0.6	-1.8
SMILES	A3A deaminase	A3G deaminase	CAL PDZ FP-1	LANA DNA inh	CAL PDZ FP-2	Keap1-Nrf2 PPI
CC1(C)N=C(N)N=C(N)N1c1cccc(C#N)c1	.	.	0.7	1.3	0.4	-2.2
Cc1cccc(NC(=O)c2ccc([N+](=O)[O-])s2)c1C	-6.8	-6.5	47.1*	0.2	-1.6	-2.4
O=C(CNc1ccccc1F)N/N=C/C1CC=CCC1 (centres undefined)	-0.3	-9.8	57.6*	-1.6	-2.2	0.2
COc1ccc(-n2cc(C(=O)c3cc(Cl)ccc3O)cc(C#N)c2=O)cc1	-2.1	-2.0	-3.5	1.7	-0.9	-9.4
Nc1c(N(CCC2=CCCCC2)C(=O)COc2ccc([N+](=O)[O-])cc2)c(=O)[nH]c(=O)n1Cc1ccccc1	.	.	55.6*	-0.3	-0.6	1.7
O=C(NNc1ncccc1-n1cccc1)c1ccc(Cl)cc1	-4.0	-8.2	-38.3	1.2	-1.7	2.1
CCCC(=O)n1nc(-c2ccc(Cl)cc2)nc1SC	-2.5	-2.7	-3.6	78.4*	-0.7	0.0
C=CCOc1ccc(C(=O)/C=C2/C(=O)Nc3ccccc32)cc1	-2.2	-8.6	-6.3	-1.6	0.8	-7.7
CN(C)c1ccc(CNC(=O)C2CCN(S(=O)(=O)c3ccc4c(c3)oc(=O)n4C)CC2)cc1	-9.2	-4.1	1.2	-1.2	-2.7	-1.2
CCOC(=O)c1cnn(-c2ccc([N+](=O)[O-])cc2)c1N	2.0	-2.5	60.2*	-2.1	0.2	-1.8
COCCNC(=O)c1cc2c(-c3ccccc3F)nn(C)c2s1	-2.6	-7.3	-1.6	0.2	-1.5	-2.3
CCn1cc(S(=O)(=O)CC(=O)Nc2cccc(C)c2)c2ccccc21	-4.2	-6.6	.	0.4	-1.0	3.8
CC1CCN(CCCn2c(=S)[nH]c3c(sc4ccccc43)c2=O)CC1	-11.0	6.3	50.5*	-1.2	12.5	-5.2
CCn1c(=O)cc(SCC(=O)NCCCN2CCN(c3ccc(F)cc3)CC2)c2ccccc21	2.6	0.8	.	0.0	-2.7	-4.7
Clc1nssc1=Nc1nncs1	-2.1	71.3*	-1.6	0.5	0.1	1.6
COc1ccc(N2CCN(C(=O)C3CCN(S(=O)(=O)c4ccc(F)cc4)CC3)CC2)cc1	-3.4	-5.8	-2.9	-0.1	-0.2	-0.2
CCn1c(-c2ccc(F)cc2)n[nH]c1=S	13.5	33.5	16.8	1.6	-5.0	3.2
C=CC(C)n1c(Br)nc2c1c(=O)[nH]c(=O)n2C (centres undefined)	-2.3	-6.2	-4.0	-0.1	.	2.4
COc1cc(NC(=O)c2cccs2)ccc1NC(=O)Cc1ccccc1	-2.7	-7.2	42.4*	-1.6	-0.6	2.8
O=C(CCN1C(=O)/C(=C\c2ccccc2Cl)SC1=S)Nc1cccnc1	-4.4	-6.8	66.4*	1.5	-1.3	-5.5
O=C(Nc1ccccc1)/C(=C/c1ccc(F)cc1)NC(=O)c1ccco1	-1.1	-7.1	12.7	0.3	0.8	-3.6
CCCCCC(=O)NC(=S)Nc1ccc2oc(=O)ccc2c1	1.5	-3.2	85.7*	-0.4	-1.0	0.3
Cc1cc(C)cc(NC(=O)C2CCN(C(=O)[C@@H]3Cc4ccccc4CN3)CC2)c1	-7.1	-6.8	41.8*	-2.3	-1.4	0.2
